Assay results from different studies.

CCCCCCCCNCC(O)c1cc(Cl)cc2c1-c1ccc(Cl)cc1C2 (racemic) — CC50 (HepG2; cell growth or viability; 48 h): 5.9 µM
CCN1CCN(Cc2ccc(NC(=O)c3ccc(C)c(NC(=O)c4cncc(-c5cccs5)c4)c3)cc2C(F)(F)F)CC1 — MRT (mouse, plasma; intraperitoneal, 20 mg/kg, single dose): 3.52 h
CC(=O)O[C@@]12CO[C@@H]1C[C@H](O)[C@@]1(C)C(=O)[C@H](O)C3=C(C)[C@@H](OC(=O)[C@H](O)[C@@H](NC(=O)OC(C)(C)C)c4ccccc4)C[C@@](O)([C@@H](OC(=O)c4ccccc4)[C@H]21)C3(C)C — MRT (male Kunming mouse, lung; oral, 20 mg/kg): 1.8 h
CCS(=O)(=O)c1nc(C)cc(-c2ccccc2)n1 — CC50 (HEK-293T; cell growth or viability, ATP luminescence; 24 h): > 60 µM
CCOc1ccc(N(C)S(=O)(=O)c2cc(Cl)sc2C(=O)Nc2cc(Cl)cc(C(=O)O)c2)cc1OC — MRT(0-inf) (male C57BL/6 mouse, brain; intraperitoneal, 10 mg/kg): 0.854 h
CCCCCNC[C@H](O)c1cc(Cl)cc2c1-c1ccc(Cl)cc1C2 — CC50 (HepG2; cell growth or viability; 48 h): 6.3 µM
CC[S+]([O-])c1nc(-c2cccc(OCc3ccccc3)c2)cc(C(F)(F)F)n1 (centres unmarked) — CC50 (HEK-293T; cell growth or viability, ATP luminescence; 24 h): 20 µM
C=CS(=O)(=O)c1ccc(Nc2nc(OCC3CCCCC3)c3nc[nH]c3n2)cc1 — MRT(0-t) (male BALB/c mouse, plasma; intraperitoneal, 20 mg/kg, single dose): 2.26 h
